Measurements reported in ChEMBL document CHEMBL3576850 (J Nat Prod, 2015).
pIC50: −log10 of the molar value. ≈ marks a conversion by molar mass, not a printed value. Calls of active or inactive are those of the source. No cut-off for these calls is given here.

Key:
[1] = target: Pyruvate kinase PKM (Homo sapiens) (UniProt P14618); experiment: Inhibition of recombinant his-tagged human pyruvate kinase M2 expressed in Escherichia coli BL-21(DE3) using PEP as substrate at 5 uM after 5 mins by L-LDH coupled assay relative to control
In short: (§1)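 His-tagged human PK isoform in a continuous rabbit muscle L-LDH-coupled assay, read as 340 nm absorbance change. Compounds added from DMSO, final DMSO ≤1%. Three measurements, each in triplicate.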

[2] = target: Pyruvate kinase PKM (Homo sapiens) (UniProt P14618); experiment: Inhibition of recombinant his-tagged human pyruvate kinase M1 expressed in Escherichia coli BL-21(DE3) using PEP as substrate at 5 uM after 5 mins by L-LDH coupled assay relative to control; in short: as §1
[3] = target: Pyruvate kinase PKLR (Homo sapiens) (UniProt P30613); experiment: Inhibition of recombinant his-tagged human pyruvate kinase L expressed in Escherichia coli BL-21(DE3) using PEP as substrate at 5 uM after 5 mins by L-LDH coupled assay relative to control; in short: as §1
[4] = Inhibition of recombinant his-tagged methicillin-resistant Staphylococcus aureus pyruvate kinase expressed in Escherichia coli BL-21(DE3) using PEP as substrate after 5 mins by L-LDH coupled assay
[5] = target: Pyruvate kinase PKLR (Homo sapiens) (UniProt P30613); experiment: Inhibition of recombinant his-tagged human pyruvate kinase R expressed in Escherichia coli BL-21(DE3) using PEP as substrate at 5 uM after 5 mins by L-LDH coupled assay relative to control; in short: as §1
[6] = target: Pyruvate kinase PKM (Homo sapiens) (UniProt P14618); experiment: Inhibition of recombinant his-tagged human pyruvate kinase M2 expressed in Escherichia coli BL-21(DE3) using PEP as substrate at 10 uM after 5 mins by L-LDH coupled assay relative to control; in short: as §1
[7] = target: Pyruvate kinase PKLR (Homo sapiens) (UniProt P30613); experiment: Inhibition of recombinant his-tagged human pyruvate kinase L expressed in Escherichia coli BL-21(DE3) using PEP as substrate at 10 uM after 5 mins by L-LDH coupled assay relative to control; in short: as §1
[8] = target: Pyruvate kinase PKM (Homo sapiens) (UniProt P14618); experiment: Inhibition of recombinant his-tagged human pyruvate kinase M1 expressed in Escherichia coli BL-21(DE3) using PEP as substrate at 10 uM after 5 mins by L-LDH coupled assay relative to control; in short: as §1
[9] = target: Pyruvate kinase PKLR (Homo sapiens) (UniProt P30613); experiment: Inhibition of recombinant his-tagged human pyruvate kinase R expressed in Escherichia coli BL-21(DE3) using PEP as substrate at 10 uM after 5 mins by L-LDH coupled assay relative to control; in short: as §1
Staphylococcus aureus [10] = experiment: Antibacterial activity against methicillin-susceptible Staphylococcus aureus RN4220 by 2-fold serial broth microdilution method; assay type: functional
Staphylococcus aureus [11] = experiment: Antibacterial activity against methicillin-resistant Staphylococcus aureus 252 by 2-fold serial broth microdilution method; assay type: functional

Chain of Pyruvate kinase PKLR (Homo sapiens) (P30613 whole entry, looked up): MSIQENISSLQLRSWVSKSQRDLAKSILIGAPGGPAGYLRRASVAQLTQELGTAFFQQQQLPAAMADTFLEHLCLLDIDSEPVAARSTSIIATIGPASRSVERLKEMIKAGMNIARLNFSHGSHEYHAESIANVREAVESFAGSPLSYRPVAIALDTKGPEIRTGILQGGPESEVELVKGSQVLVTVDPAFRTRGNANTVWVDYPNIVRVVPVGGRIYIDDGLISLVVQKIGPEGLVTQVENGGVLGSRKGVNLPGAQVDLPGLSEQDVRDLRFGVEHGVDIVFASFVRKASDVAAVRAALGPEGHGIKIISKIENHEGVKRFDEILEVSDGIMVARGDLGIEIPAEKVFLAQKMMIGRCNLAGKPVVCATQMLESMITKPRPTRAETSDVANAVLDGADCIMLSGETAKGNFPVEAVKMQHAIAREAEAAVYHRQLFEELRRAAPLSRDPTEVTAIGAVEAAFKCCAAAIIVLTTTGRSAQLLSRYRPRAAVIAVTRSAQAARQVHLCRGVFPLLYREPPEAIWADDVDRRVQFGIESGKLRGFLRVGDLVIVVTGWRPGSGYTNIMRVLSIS
Chain of Pyruvate kinase PKM (Homo sapiens) (P14618 2-531 limits assumed): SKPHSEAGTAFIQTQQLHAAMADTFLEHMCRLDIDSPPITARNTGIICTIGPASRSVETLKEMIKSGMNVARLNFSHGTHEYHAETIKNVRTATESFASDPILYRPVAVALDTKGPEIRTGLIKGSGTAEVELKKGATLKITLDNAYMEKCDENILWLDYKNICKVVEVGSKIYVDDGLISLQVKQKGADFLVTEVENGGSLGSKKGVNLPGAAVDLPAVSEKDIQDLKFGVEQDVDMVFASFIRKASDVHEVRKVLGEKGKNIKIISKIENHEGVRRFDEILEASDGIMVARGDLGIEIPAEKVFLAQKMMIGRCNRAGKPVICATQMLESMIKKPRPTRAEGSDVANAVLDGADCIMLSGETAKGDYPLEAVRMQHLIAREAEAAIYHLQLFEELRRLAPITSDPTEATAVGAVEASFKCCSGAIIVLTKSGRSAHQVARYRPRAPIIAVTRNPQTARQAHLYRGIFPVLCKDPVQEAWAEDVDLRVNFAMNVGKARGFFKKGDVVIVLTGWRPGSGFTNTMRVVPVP

Row | Structure (SMILES) | inhibition [1] | inhibition [2] | inhibition [3] | pIC50 [4] | inhibition [5] | inhibition [6] | inhibition [7] | inhibition [8] | inhibition [9] | MIC (Staphylococcus aureus [10]) | MIC (Staphylococcus aureus [11])
1 | O=C(c1nc(-c2c[nH]c3cc(Cl)ccc23)c[nH]1)c1c[nH]c2cc(Cl)ccc12 | 0% | 0% | < 40% | 8.82 | < 40% | – | – | – | – | – | –
2 | O=C(c1ncc(-c2c[nH]c3cc(Br)ccc23)[nH]1)c1c[nH]c2cc(Br)ccc12 | 0% | 0% | < 40% | – | < 40% | – | – | – | – | – | –
3 | O=C(c1nc(-c2c[nH]c3ccccc23)c[nH]1)c1c[nH]c2ccccc12 | – | – | – | – | – | inactive | inactive | inactive | inactive | – | –
4 | O=C(c1nc(-c2c[nH]c3cc(I)ccc23)c[nH]1)c1c[nH]c2cc(I)ccc12 | 0% | 0% | < 40% | 8.48 | < 40% | – | – | – | – | – | –
5 | O=C(c1nc(-c2c[nH]c3c(Cl)cccc23)c[nH]1)c1c[nH]c2c(Cl)cccc12 | – | – | – | 4.59 | – | inactive | inactive | inactive | inactive | – | –
6 | O=C(c1nc(-c2c[nH]c3cc(F)ccc23)c[nH]1)c1c[nH]c2cc(F)ccc12 | – | – | – | 7.62 | – | inactive | inactive | inactive | inactive | – | –
7 | O=C(c1nc(-c2c[nH]c3ccc(Br)cc23)c[nH]1)c1c[nH]c2ccc(Br)cc12 | 0% | 0% | < 40% | 8.19 | < 40% | – | – | – | – | – | –
8 | O=C1NC[C@@H](c2c[nH]c3cc(Br)ccc23)N[C@H]1c1c[nH]c2cc(Br)ccc12 (relative stereo) [CIS-3,4-DIHYDROHAMACANTHIN B] | – | – | – | 7.80 | – | – | – | – | – | 6.25 µg/mL (≈ 12.8 µM) | 12.5 µg/mL (≈ 25.6 µM)
